From ChEMBL document CHEMBL1124794, “Synthesis, chemistry, and antineoplastic activity of alpha-halopyridinium salts: potential pyridone prodrugs of acylated vinylogous carbinolamine tumor inhibitors” (J Med Chem, 1990) come the findings set out here.

The nature of series [1]: Effect of pH on carbamate hydrolysis in 0.05 M buffer concentration at the pH 3.5, 25 degree C. Format: ADME. In short, it runs like this: (§1)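 Bis-carbamate in acetonitrile–water (1:1; buffer added to a 0.5 mg/mL acetonitrile solution), 0.05 M buffer, ionic strength 0.136 (KCl), 25 ± 0.1 °C. Buffers: phosphate pH 2.0; citrate pH 3.0–3.5; succinate pH 4.0; acetate pH 5.0; phosphate pH 6.0–8.0; borate pH 9.0; carbonate pH 10.0. HPLC bis-carbamate peak-area loss, ln(area0/areat) vs time slope = kobs. Duplicates averaged.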

Series [2] in a line: Effect of pH on carbamate hydrolysis in 0.05 M buffer concentration at the pH 8.0, 25 degree C. Format: ADME. A digest of the protocol: as §1
Series [3] is described as follows: Half life at the buffer concentration of 0.05 M. Format: ADME.
The nature of series [4]: Half life at the pH 6.0. Format: ADME. As to conditions: buffer. In short, it runs like this:
as §1

A short description of series [5]: Half life at the pH 7.4. Conditions: buffer. It counts as ADME.
Series [6] in a line: Half life at the pH 8.0. It counts as ADME. As to conditions: buffer.
A short description of series [7]: Half life at the pH 2.0. Format: ADME. As to conditions: buffer. A digest of the protocol:
as §1

The test system of series [8] is L1210. As to the kind of experiment: In vivo activity against murine L1210 tumor system at the dose of 60 mg/kg, activity expressed as body weight difference; T-C. Format: functional, Mus musculus. A digest of the protocol:
(§2)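 L1210 lymphocytic leukemia: ascitic fluid with ca. 10^6 cells injected ip into CD2F1 mice. Dosing started 24 h after inoculation and was repeated daily for five doses in total, from solutions or suspensions made fresh each day. Toxicity day survivors were scored on day 5. Body weight difference is day 5 minus day 1. %T/C is based on median survival time versus controls.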

In series [9] the test system is L1210. Briefly: In vivo activity against murine L1210 tumor system at the dose of 100 mg/kg, activity expressed as KE. Format: functional, Mus musculus.
Series [10] concerns L1210. Briefly: In vivo activity against murine L1210 tumor system at the dose of 100 mg/kg, activity expressed as %T/C. It counts as functional, Mus musculus. A digest of the protocol: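 CD2F1 mice received ca. 10^6 L1210 cells in ascitic fluid ip. Treatment started 24 h after inoculation and was given daily for five doses in total. %T/C compares median survival time of treated and control animals.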

Series [11] in a line: In vivo activity against murine M5076 tumor system at the dose of 36 mg/kg, activity expressed as TDS; 10/10. It counts as functional, Mus musculus. In short, it runs like this:
(§3)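 M5076: ascitic fluid with ca. 10^6 cells inoculated ip into CD2F1 mice. Dosing started 24 h after inoculation and was then given every 4 days for four doses in total, from solutions or suspensions made fresh each day. Toxicity day survivors were scored on day 5. Body weight difference is day 14 minus day 1. %T/C is based on median survival time versus controls.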

A short description of series [12]: In vivo activity against murine M5076 tumor system at the dose of 100 mg/kg, activity expressed as body weight difference; T-C. It counts as functional, Mus musculus. In short, it runs like this: as §3
Series [13] in a line: In vivo activity against murine M5076 tumor system at the dose of 36 mg/kg, activity expressed as KE. It counts as functional, Mus musculus. In short, it runs like this:
as §3

Series [14] deals with P388. As to the kind of experiment: In vivo activity against P388 Lymphocytic Leukemia in CD2F1 mice at the dose of 12.5 mg/kg, activity expressed as body weight difference; T-C. Format: functional, Mus musculus. In short, it runs like this:
(§4)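 CD2F1 mice were inoculated with ascitic fluid holding ca. 10^6 P388 cells. Drug was given daily from 24 h after inoculation, from solutions or suspensions made fresh each day, some as a saline suspension. TDS is survivors/initial animals on day 5. BWD is body weight on day 5 minus day 1. %T/C compares median survival of treated and control mice.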

The subject of series [15] is P388. As to the kind of experiment: In vivo activity against P388 Lymphocytic Leukemia in CD2F1 mice at the dose of 50 mg/kg, activity expressed as % T/C. Format: functional, Mus musculus. In short, it runs like this: as §4
Series [16] has as its system P388. Briefly: In vivo activity against P388 Lymphocytic Leukemia in CD2F1 mice at the dose of 12.5 mg/kg, activity expressed as TDS; 6/6. It counts as functional, Mus musculus. A digest of the protocol:
as §4

The subject of series [17] is P388. Briefly: In vivo activity against P388 Lymphocytic Leukemia in CD2F1 mice at the dose of 25 mg/kg, activity expressed as TDS; 6/6. Format: functional, Mus musculus. A digest of the protocol:
as §4

For series [18], the system named is P388. Briefly: In vivo activity against P388 Lymphocytic Leukemia in CD2F1 mice at the dose of 50 mg/kg, activity expressed as TDS; 6/6. Format: functional, Mus musculus. A digest of the protocol:
as §4

Series [19] relates to P388. As to the kind of experiment: In vivo activity against P388 Lymphocytic Leukemia in CD2F1 mice at the dose of 12.5 mg/kg, activity expressed as KE. Format: functional, Mus musculus.
Series [20] relates to P388. Briefly: In vivo activity against P388 Lymphocytic Leukemia in CD2F1 mice at the dose of 25 mg/kg, activity expressed as KE. Format: functional, Mus musculus.
Series [21] concerns P388. As to the kind of experiment: In vivo activity against P388 Lymphocytic Leukemia in CD2F1 mice at the dose of 50 mg/kg, activity expressed as KE. It counts as functional, Mus musculus.
The test system of series [22] is P388. Briefly: In vivo activity against P388 Lymphocytic Leukemia in CD2F1 mice at the dose of 12.5 mg/kg, activity expressed as % T/C. It counts as functional, Mus musculus. In short, it runs like this: as §4
Series [23] relates to P388. Briefly: In vivo activity against P388 Lymphocytic Leukemia in CD2F1 mice at the dose of 25 mg/kg, activity expressed as % T/C. Format: functional, Mus musculus. In short, it runs like this: as §4
Series [24] can be described thus: Effect of pH on the hydrolysis of pyridinium Moity in 0.05 M buffer concentration at the pH 6.0. Format: ADME. A digest of the protocol: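 Pyridinium salt in 0.05 M phosphate buffer, pH 6.0–8.0 (set by pH meter), ionic strength 0.25 M, 25 °C. Decrease in the pyridinium UV absorbance maximum followed over time to give pseudo-first-order kobs and half-life.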

A short description of series [25]: Effect of phosphate buffer on the hydrolysis of alpha Fluoropyridinium Moity at the concentration of 0.02M, pH 8.0, 25 degree C. It counts as ADME. A digest of the protocol: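 α-Fluoropyridinium hydrolysis to pyridone in phosphate buffer at 0.02, 0.05 or 0.10 M, pH 6.5 or 8.0, ionic strength […] °C. Pyridinium UV absorbance maximum followed with time to give pseudo-first-order kobs and half-life.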

Series [26] in a line: Half life at the pH 6.5. As to conditions: buffer. Format: ADME.
For series [27], the system named is MX1. Briefly: In vivo activity against murine MX-1 tumor system at the dose of 37.5 mg/kg, activity expressed as body weight difference. It counts as functional, Mus musculus.
Series [28] relates to MX1. Briefly: In vivo activity against murine MX-1 tumor system at the dose of 37.5 mg/kg, activity expressed as TDS; 4/6. It counts as functional, Mus musculus.
Series [29] in a line: In vivo activity against murine M5076 tumor system at the dose of 100 mg/kg, activity expressed as TDS; 6/10. It counts as functional, Mus musculus. In short, it runs like this: as §3
In series [30] the test system is L1210. Briefly: In vivo activity against murine L1210 tumor system at the dose of 25 mg/kg, activity expressed as %T/C. It counts as functional, Mus musculus. In short, it runs like this:
as §2

The test system of series [31] is P388. Briefly: In vivo activity against P388 Lymphocytic Leukemia in CD2F1 mice at the dose of 25 mg/kg, activity expressed as body weight difference. Format: functional, Mus musculus. In short, it runs like this: as §4
Series [32] deals with P388. Briefly: In vivo activity against P388 Lymphocytic Leukemia in CD2F1 mice at the dose of mg/kg, activity expressed as KE. It counts as functional, Mus musculus.
Series [33] can be described thus: Half life at the ionic strength 1.0 M NaCl. Format: ADME. A digest of the protocol:
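Pyridinium salt in 0.02 M phosphate buffer, pH 7.4, 25 °C, with NaCl varied 0.10–1.0 M. Loss of the pyridinium chromophore's UV absorbance maximum (conversion to pyridone) followed over time. Pseudo-first-order kobs and half-life derived from that decay.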

Series [34] can be described thus: Half life at the concentration of 0.05 M.

As a reminder, the half-life is the time in which the quantity being followed falls by half. Read a high half-life as slow decline. One may read the T/C as the ratio of treated to control. As to `CC(C)NC(=O)OCc1c(COC(=O)NC(C)C)c(-c2ccn(C)c(=O)c2)n2c1CCC2`, the K obs in series [1] turned out to be 0.0214 min⁻¹; in series [2], 0.0128 min⁻¹. Also, the half-life is 53.5 min in series [3]; 51.4 min in series [4]; 53.5 min in [5]; 54.1 min in series [6]; 2.11 min in [7]. Besides, the BWD in the series on L1210 [8] is on record as -3.2 g; in series [12], -1.3 g; with P388 [14], -0.1 g. The KE is given as -0.22 in the series with L1210 [9]; -1.69 in series [13]; -1.39 in the series on P388 [19]; -0.5 in the series on P388 [20]; -0.38 in the series with P388 [21]. Besides, the T/C is recorded as 146% in the series on L1210 [10], 132% in the series with P388 [15], 116% with P388 [22] and 130% in the series on P388 [23]. Moreover, the TDS in series [11] turned out to be 10; in the series with P388 [16] it was 6; in the series with P388 [17], 6; with P388 [18], 6.
With `CC(C)NC(=O)OCc1c(COC(=O)NC(C)C)c(-c2cc[n+](C)c(F)c2)n2c1CCC2.[I-]`, the K obs was 0.0044 min⁻¹ in series [24] and 0.0132 min⁻¹ in series [25]. Moreover, the half-life in [3] was 34.6 min; in [4] it was 158 min; in series [26] it was 45.3 min; in series [5] it was 20.5 min; in [6], 13.3 min; in series [33], 99.1 min. In addition, the BWD with MX1 [27] is listed as 0.3 g; in the series on P388 [31] it was -1 g. Besides, the TDS turned out to be 4 in the series with MX1 [28]; 6 in series [29]; 6 in the series with P388 [16]; 6 in the series with P388 [17]; 6 in the series on P388 [18]. The T/C with L1210 [30] came to 118%; with P388 [15], 157%; in the series on P388 [22], 149%; in the series on P388 [23], 141%. Moreover, the KE in the series with P388 [19] stood at 0.75; with P388 [21], 1.32; in the series with P388 [32], 1.25. The compound also came in with a T1/2 in [34] of 96.2 min.
